Screening data: PubChem BioAssay, The Scripps Research Institute Molecular Screening Center
An excerpt weighted towards active compounds, which were near 2.5% of everything screened.
PAD4 FP inh = inhibitors of human PAD4 | Q9UM07 | recombinant PAD4, RCA probe fluorescence polarization | inhibition, % at 6.36 µM | 0.41% of 330,000 active;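 active = percent inhibition above a cutoff equal to the mean of all tested compounds plus 3 SD, cut at about 15% in these data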
GSTO1 counter = GSTO1 inhibition, counter-screen for RBBP9 inhibitors; recombinant GSTO1, activity-based probe fluorescence polarization; inhibition, % at 5.96 µM; 1.1% of 300,000 active;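 active = inhibition above the campaign mean inhibition plus 3 SD, cut at about 35% in these data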
Target sequence (P78417 whole entry, looked up): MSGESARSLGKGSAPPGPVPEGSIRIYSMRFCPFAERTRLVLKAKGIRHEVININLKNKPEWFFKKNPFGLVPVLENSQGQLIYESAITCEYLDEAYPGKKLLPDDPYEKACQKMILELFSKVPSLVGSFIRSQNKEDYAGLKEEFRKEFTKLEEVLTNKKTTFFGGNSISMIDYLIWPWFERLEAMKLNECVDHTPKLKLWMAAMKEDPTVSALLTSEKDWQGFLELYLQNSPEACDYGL
E coli Lon inh = E. coli protease La inhibition; purified E. coli Lon protease, fluorescence polarization; AID 602123; inhibition, % at 7.94 µM; P0A9M0; 0.42% of 360,000 active; in the data active = inhibition above about 13%, passing the limit was not always enough
PRMT1 inh = inhibitors of human PRMT1; recombinant PRMT1, activity-based probe fluorescence polarization; inhibition, % at 2.79 µM; 1.3% of 370,000 active;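 active = inhibition above about 21% made by adding two undisclosed values, limit read from the data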
TDP2 inh = blocks human TDP2 phosphodiesterase activity; O95551; recombinant TDP2, T5PNP hydrolysis, p-nitrophenol absorbance 415 nm; inhibition, % at 12.8 µM; 0.34% of 370,000 active; AID 720702;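 active = inhibition above the mean of all tested compounds plus 3 SD, set per campaign, cut at about 25% in these data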
Target sequence (O95551 whole entry, looked up): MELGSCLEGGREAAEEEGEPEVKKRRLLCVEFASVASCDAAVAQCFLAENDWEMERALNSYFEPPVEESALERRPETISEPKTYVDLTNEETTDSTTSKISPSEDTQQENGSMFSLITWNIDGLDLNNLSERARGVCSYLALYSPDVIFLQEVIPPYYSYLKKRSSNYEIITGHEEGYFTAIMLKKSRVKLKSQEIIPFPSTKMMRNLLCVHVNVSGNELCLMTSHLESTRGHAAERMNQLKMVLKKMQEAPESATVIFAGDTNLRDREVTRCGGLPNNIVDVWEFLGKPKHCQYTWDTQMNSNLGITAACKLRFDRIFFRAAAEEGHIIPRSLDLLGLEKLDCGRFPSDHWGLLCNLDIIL
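Test system: human TDP2 enzyme; Input: 120 nM TDP2 per well; Buffer or medium: Mg2+-containing Tris-HCl buffer, pH 7.5; Reagent: 5 mM T5PNP; Dosing: 12.8 µM single point, 1% DMSO; Incubation: reaction 2 h, 37 °C; Detection: p-Nitrophenol epi absorbance; Read-out: % inhibition relative to enzyme-containing and enzyme-free wells; Replicates: single well per compound.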
Hits are given with their value; - = inactive; . = not tested or not shown.

SMILES | PAD4 FP inh | GSTO1 counter | E coli Lon inh | PRMT1 inh | TDP2 inh
COc1ccc(N2CCN(C(=O)c3ccc4c(c3)NC(=O)C(CSCc3ccccc3F)N4)CC2)cc1 (stereo unspecified) | . | . | - | 36.8 | -
Cc1nn(-c2ccccc2)c(Cl)c1CN(C(=O)CCl)c1cccc2ccccc12 | - | 89 | - | - | -
O=C(O)c1ccc(Cl)c(NC(=S)NC(=O)c2ccccc2[N+](=O)[O-])c1 | - | - | - | 23 | -
O=C(C(Cl)Cl)N1CCN(Cc2ccccc2)CC1 | - | 35 | - | - | -
O=C(CCSCCC(=O)NCc1ccco1)NCc1ccco1 | - | - | . | 24 | -
CCc1nc2ccc(C(=O)N3CCN(C(=O)c4ccco4)CC3)cn2c1N(C)CCC(C)C | . | . | - | - | -
CCCCN(C)S(=O)(=O)c1ccc2[nH]c(=O)oc2c1 | . | . | . | - | -
Cc1ccc(CN2CCCCC(NC(=O)c3ccc(COc4ccccc4)cc3)C2=O)cc1 (stereo unspecified) | . | . | . | - | -
COc1ccc(N(C(=O)CCl)C(C(=O)NC2CCCCC2)c2cccnc2)cc1 (stereo unspecified) | - | 98 | - | - | -
COc1cc(NC(=S)N2CCN(c3ccccn3)CC2)c(OC)cc1Cl | - | - | - | 22 | -
COC(=O)[C@]12C[C@H](CC(=O)NCc3cccc4ccccc34)C(=O)N(Cc3ccccc3)C1=C[C@H](C(C)(C)C)O[C@@H]2C | . | . | . | - | -
O=[N+]([O-])c1cc(O)c2ncccc2c1 | - | 37 | . | - | -
CCOc1ccccc1-n1c(=S)sc2c(=O)n(-c3ccc(C)cc3)c(=S)[nH]c21 | - | - | - | 73 | -
Cc1c(-c2cc(Br)ccc2O)nc2cc3c(cc2c1C)OCO3 | - | - | - | - | -
O=C(O)c1ccccc1NS(=O)(=O)c1ccc(NNC(=S)Nc2ccc(OC(F)F)cc2)c([N+](=O)[O-])c1 | . | . | - | 23 | -
O=C1CSC(=S)N1N=Cc1ccc(Cl)s1 | . | . | - | 25 | -
Cc1cc(N2CCNC[C@@H]2C)ccc1N1CCN(Cc2ccccc2)[C@H](C)C1 | . | . | . | - | -
Cc1c(Cl)cccc1NC(=O)CSc1nncn1-c1ccccn1 | - | - | - | 24 | -
COc1ccc(NCc2cc3cc(OC)ccc3[nH]c2=O)cc1 | - | - | - | 21 | -
O=C1c2cc(O)c(O)cc2S(=O)(=O)C1c1ccccc1 (stereo unspecified) | - | - | - | 24 | -
Cc1ccc(CN2CCN(C(=O)C3CCCO3)CC2)cc1 (stereo unspecified) | - | - | - | - | -
COC(=O)C1CSC(C(=O)OC)N1C(=O)Nc1c(C)cccc1C (stereo unspecified) | - | - | - | - | -
O=C(NC1CCCCN(Cc2cccc(Cl)c2)C1=O)c1cccc([N+](=O)[O-])c1 (stereo unspecified) | . | . | . | - | -
O=C1c2ccccc2-c2onc3ccc(NCCCn4ccnc4)c1c23 | 106 | 105 | . | . | .
COc1ccc(NCc2nnc(SCC(=O)Nc3ccccc3OC)o2)cc1 | - | - | - | 22 | -
SMILES | PAD4 FP inh | GSTO1 counter | E coli Lon inh | PRMT1 inh | TDP2 inh
CN1CCc2c(sc3c2C(=O)NC(c2ccc(-c4ccc(Cl)cc4)o2)N3)C1 (stereo unspecified) | - | - | - | - | -
CSCc1cc(C(=O)NC2CC2)c(N)s1 | . | . | . | 23 | -
COc1cc(C2C(C#N)=C(N)N(c3ccc(F)cc3)C3=C2S(=O)(=O)CC3)ccc1O (stereo unspecified) | - | - | - | 25 | -
C[C@H](NC(=O)C1CC(=O)N(c2ccc3c(c2)OCO3)C1)C(=O)NC1CCCCC1 (stereo partly specified) | - | - | - | - | -
COc1cccc(CNS(=O)(=O)c2c(C)[nH]c(C)c2C(=O)N2CCCCC2)c1 | - | - | - | - | -
Cc1cc(NS(=O)(=O)c2ccc(NC(=O)/C=C/c3ccco3)cc2)nc(C)n1 | - | - | - | 24 | -
Cc1ccc(NC(=O)CCl)cc1S(=O)(=O)N1CCCCCC1 | - | 76 | - | - | -
ClN=C1C=CC=CC1=NCl | . | . | - | . | .
Cc1ccc(NC(=O)[C@@H]2CC(=O)O[C@@H]2c2ccccc2)c(C)c1 | . | . | . | - | -
COc1ccc2[nH]c3c(c2c1)CCN[C@]31C(=O)N(C)c2ccc(Br)cc21 | . | . | . | - | -
CC(C)(C)c1ccc(C(=O)NCc2nnc(SCC(=O)NC3CCCCC3)o2)cc1 | - | - | - | 21 | -
Cc1ccc(OC(=O)COc2ccccc2C)c(-n2nc3ccccc3n2)c1 | - | - | - | 24 | -
O=C1c2ccccc2C(=Cc2cccnc2)c2ccccc21 | . | . | - | - | -
COc1ccc(/C=N/Nc2cc(N(C)C)nc(N(C)C)n2)cc1 | - | 52 | - | - | -
CC(C)C1Nc2ccc(C(=O)NCc3ccco3)cc2NC1=O (stereo unspecified) | - | - | - | - | -
Oc1ccc2c(c1)oc1cc(O)ccc12 | - | - | - | - | -
O=C(COCc1ccccc1)N1CC[C@H]2[C@H](CCCN2Cc2ccc(F)cc2)C1 | . | . | . | - | -
O=C(O)c1ccccc1C(=O)Nc1ccc(S(=O)(=O)Nc2nccs2)cc1 | - | - | - | 24 | -
CCOC(=O)C1=C(CSc2nc(C)cc(C)c2C#N)OC(N)=C(C#N)C1c1cccs1 (stereo unspecified) | - | - | . | . | .
C=CC[C@@]1(c2ccc(Br)cc2OC)Oc2ccccc2-c2nccnc21 | . | . | . | - | -
CCOC(=O)N1CCN(CCC(=O)c2ccc(OC)cc2)CC1 | - | - | - | 21 | -
Cn1c(-c2ccccc2)c(C(=O)CCl)c2ccccc21 | . | . | - | - | -
COc1ccc(N2C3=C(CC4=C2CC(C)(C)CC4=O)C(=O)CC(C)(C)C3)cc1 | - | - | - | 23 | -
CCN(c1cccc(C)c1)S(=O)(=O)c1cc2c3c(c1)CCC(=O)N3CCC2 | - | - | - | - | -
CCc1cccc(C)c1NC(=O)c1cccc(N(C)C)c1 | - | - | - | 23 | -
SMILES | PAD4 FP inh | GSTO1 counter | E coli Lon inh | PRMT1 inh | TDP2 inh
Cc1ccc(-n2nc(C)c3c2OC(N)=C(C#N)C3c2ccco2)cc1 (stereo unspecified) | - | 35.6 | - | - | -
CCOCC(=O)Nc1cc(C(=O)OC)ccc1C(=O)OC | - | 36.7 | - | - | -
COC(=O)[C@@H]1[C@H](O[Si](C)(C)C(C)(C)C)C2OC2C[C@H]1S(=O)(=O)c1ccccc1 (stereo partly specified) | . | . | . | - | -
CC1=[N+](C)c2c(ccc3cccnc23)C1(C)C | . | . | - | - | 38
O=C1C=CC2C3C(=O)N(c4ccccc4)C(=O)C3C1N2Cc1ccccc1 (stereo unspecified) | . | . | - | 24 | -
O=C(NC1CC1)c1ccc2c(c1)S(=O)(=O)c1cc(Cl)ccc1C2=O | 20 | . | . | - | -
O=C(O)CCS(=O)(=O)c1cc(Br)cc2c1N(C(=O)C1CC1)CC2 | - | - | - | - | -
O=C(NCCCN1CCOCC1)c1coc2ccccc2c1=O | - | 35 | - | - | -
COc1ccc(OC)c(/C=N/NC(=O)CC(=O)NC2CCCCC2)c1 | - | - | - | - | -
CC1=CC(=C2N=C(c3ccccc3)OC2=O)C=C(C)O1 | - | - | 39 | - | -
O=C(c1ccc(S(=O)(=O)NCc2ccco2)cc1)N1CCN(Cc2ccc3c(c2)OCO3)CC1 | - | - | - | - | -
